Rows were chosen to be rich in hits. Some 1.3% of all compounds tested hit in one or more screens of this group.
PfGluPho inh: PfG6PD (Plasmodium falciparum) enzyme inhibition. PfGluPho enzyme, NADPH resazurin-diaphorase fluorescence. inhibition, % at 20 µM. actives 0.78% (n = 350,000);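 active = inhibition reaching at least a set limit at 20 µM in the primary screen, cut at about 59% in these data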
G6PDH CS: L. mesenteroides G6PDH inhibition counter-screen; Purified L. mesenteroides G6PDH, diaphorase/resazurin coupled fluorescence, 45 min; AID 1020; actives 0.12% (n = 200,000); inhibition, % at 5 µM; in the data active = inhibition above about 50%
HKDC1 inh: HKDC1 (human) hexokinase inhibition; recombinant HKDC1, G6PDH/diaphorase resazurin coupled fluorescence; AID 493160; inhibition, % at 20 µM; Q2TB90; actives 0.16% (n = 340,000);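 active = inhibition above about 35% when tested at 20 µM, limit read from the data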
Target sequence (Q2TB90 whole entry, looked up): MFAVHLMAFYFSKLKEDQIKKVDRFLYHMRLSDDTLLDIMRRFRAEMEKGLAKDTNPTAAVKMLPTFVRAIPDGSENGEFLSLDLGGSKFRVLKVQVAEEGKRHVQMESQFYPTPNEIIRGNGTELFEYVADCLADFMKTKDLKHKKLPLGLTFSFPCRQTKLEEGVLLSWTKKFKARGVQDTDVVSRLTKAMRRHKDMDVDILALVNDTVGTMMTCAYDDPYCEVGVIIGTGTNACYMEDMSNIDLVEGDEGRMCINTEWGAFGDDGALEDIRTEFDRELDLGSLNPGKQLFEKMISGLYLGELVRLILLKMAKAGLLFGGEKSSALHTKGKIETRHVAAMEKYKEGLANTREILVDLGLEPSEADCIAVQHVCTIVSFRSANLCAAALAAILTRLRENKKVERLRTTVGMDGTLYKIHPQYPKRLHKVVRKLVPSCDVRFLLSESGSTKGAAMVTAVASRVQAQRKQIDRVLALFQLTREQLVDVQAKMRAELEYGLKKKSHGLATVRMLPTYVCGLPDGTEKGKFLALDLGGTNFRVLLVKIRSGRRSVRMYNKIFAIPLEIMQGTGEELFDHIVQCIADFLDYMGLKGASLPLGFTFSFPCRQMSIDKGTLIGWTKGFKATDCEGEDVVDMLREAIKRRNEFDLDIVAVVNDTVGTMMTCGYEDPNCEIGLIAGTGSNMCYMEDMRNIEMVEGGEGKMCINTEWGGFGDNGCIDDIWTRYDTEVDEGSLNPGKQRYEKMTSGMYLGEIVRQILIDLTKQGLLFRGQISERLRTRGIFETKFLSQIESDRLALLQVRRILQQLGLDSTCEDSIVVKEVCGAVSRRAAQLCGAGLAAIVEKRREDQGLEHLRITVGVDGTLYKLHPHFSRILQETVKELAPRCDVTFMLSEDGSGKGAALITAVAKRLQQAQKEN
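Test system: Recombinant HKDC1 (HK5) hexokinase enzyme, produced in-house | Input: HKDC1 at 5 µg/mL | Buffer or medium: Tris pH 8.0 buffer with MgCl2, Tween-20, BSA, BME | Schedule: 90 min reaction incubation at room temperature, dark | Technique: Resazurin-to-resorufin fluorescence via G6PDH and diaphorase coupling, 525/613 nm | Controls: DMSO wells with and without enzyme mix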
Diaph inh CS: inhibits diaphorase or chemically oxidizes, flagging diaphorase assay artifacts; actives 0.69% (n = 190,000); AID 1217; diaphorase resazurin-to-resorufin fluorescence, NADH, 16 min; bacterial (C. kluyveri) enzyme, not human; inhibition, % at 20 µM;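 active = primary screen inhibition at 20 µM above a set limit, cut at about 50% in these data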
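Test system: bacterial diaphorase enzyme (C. kluyveri); Quantity: 0.14 U/mL diaphorase, enzyme working solution; Times: reaction incubation of 16 min at room temperature; Measured by: fluorescence of resorufin formed from resazurin, Ex 544/Em 590 nm; Benchmarks: positive control minus NADH, DMSO neutral control.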
Diaph act CS: activates diaphorase or chemically reduces, flagging diaphorase assay artifacts; Diaphorase/resazurin coupled assay, resorufin fluorescence, 16 min; hits give high values; 1 = vehicle wells, 0 = NADH-free wells; activation factor at 20 µM; actives 0.005% (n = 190,000);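 active = diaphorase activity raised at least twofold by the compound at 20 µM; inactive = activation factor below 2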
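Material: purified diaphorase enzyme from Clostridium kluyveri; Also added: 0.114 mM NADH and 0.1 mM resazurin, final amounts; Doses: single compound dose of 20 µM, 1% DMSO final; Times: 16 min enzyme reaction, ambient temperature; Detection: resorufin fluorescence, excitation 544 nm, emission 590 nm; Measure: increased resorufin signal from activators or reducing compounds.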
PfG6PD confirm: PfG6PD inhibition, single-dose confirmed; AID 504753; actives 34% (n = 2,400); inhibition, % at 20 µM; recombinant PfGluPho, NADPH-diaphorase-resazurin fluorescence; shares compounds with PfGluPho inh;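 active = inhibition of at least 50% at 20 µM in any single replicate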
Diaph ctr 10uM: diaphorase inhibition or oxidation at 10 uM NADPH; diaphorase-coupled resazurin reduction, fluorescence, NADPH 10 uM; actives 39% (n = 820); inhibition, % at 20 µM; shares compounds with PfGluPho inh;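 active = average inhibition reaching 50% or more with the compound at 20 µM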;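 also: resorufin red fluorescence formed as diaphorase reduces resazurin using NADPH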
Diaph ctr 30uM: diaphorase inhibition or oxidation at 30 uM NADPH | shares compounds with PfGluPho inh | Diaphorase/resazurin coupled assay, resorufin fluorescence | inhibition, % at 20 µM | actives 29% (n = 820) | AID 504863;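 active = inhibition averaging 50% or more, tested at 20 µM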
A number is an active result; i = inactive; nt = not tested or not shown.

SMILES	PfGluPho inh	G6PDH CS	HKDC1 inh	Diaph inh CS	Diaph act CS	PfG6PD confirm	others
COc1ccc(C2(CNC(=O)c3ccc(OC)c([N+](=O)[O-])c3)CCCCC2)cc1OC	85	i	i	i	i	53	Diaph ctr 10uM=54;Diaph ctr 30uM=i
CC1CCc2[nH]c3ccc(C(=O)N(C)CC(=O)Nc4ccccc4Br)cc3c2C1 (centres undefined)	90	nt	i	nt	nt	i
NC(=O)Cc1ccc(Nc2nnc(-c3ccccc3)c3ccccc23)cc1	i	i	i	i	i	nt
CN(C)CCn1ccc(O)c(Cc2ccc(Cl)cc2)c1=O	i	nt	i	nt	nt	nt
O=[N+]([O-])c1ccc(-[n+]2ccc3ccccc3c2)c([N+](=O)[O-])c1	94	nt	i	nt	nt	67	Diaph ctr 10uM=i;Diaph ctr 30uM=i
COc1ccc(C(=O)OCC(=O)Nc2c(C)n(C)n(-c3ccccc3)c2=O)cc1OC	i	nt	i	nt	nt	nt
Cc1ccc(S(=O)(=O)Oc2cccc(/C=N/n3cnnc3)c2)cc1	77.4	i	i	i	i	i
O=C(CSc1nc2ccccc2n1CCc1ccccc1)N1CCOCC1	i	i	i	i	i	nt
S=c1ncc2[nH]c(=S)[nH]c2[nH]1	68.3	nt	i	nt	nt	59.0	Diaph ctr 10uM=i;Diaph ctr 30uM=i
CN1CCN(/C=N/c2sc3c(c2C#N)CCCCC3)CC1	i	i	i	i	i	nt
O=C(N/N=C/c1cn(-c2ccccc2)nc1-c1cccs1)c1ccncc1	i	i	i	i	i	nt
CC(C)c1ccccc1OCCNC(=S)NC(=O)c1cccnc1	67	i	i	i	i	i
COc1ccc(NC(=O)Cn2nnc(-c3ccc(CN4CCOCC4)cc3)n2)c(OC)c1	i	i	i	i	i	nt
CC(=O)c1ccc(NC(=O)CSc2nnc(-c3ccncc3)o2)cc1	i	nt	i	nt	nt	nt
O=[N+]([O-])c1ccc2nc(/C=C/c3ccc(Cl)cc3)[nH]c2c1	62.2	i	i	i	i	i
COCc1cc(=O)n2[nH]c(C)cc2n1	i	i	i	i	i	nt
CCc1ccc(OCC(=O)NCCc2ccc3c(c2)OCCO3)cc1	i	nt	i	nt	nt	nt
Cc1ccc(S(=O)(=O)SCCCSS(=O)(=O)c2ccc(C)cc2)cc1	123	nt	i	nt	nt	81	Diaph ctr 10uM=i;Diaph ctr 30uM=i
COc1ccc(OCC(=O)Nc2cc3c(cc2C(=O)O)OCCCO3)cc1	i	nt	i	nt	nt	nt
CCOC(=O)c1c(NC(=O)c2ccccc2Cl)sc2c1CCc1ccccc1-2	72	i	i	i	i	i
Nc1nonc1-n1nnc(C(=O)N/N=C/c2cccc(F)c2)c1-c1ccccc1	85	nt	i	nt	nt	i
COc1ccc(NC(=O)NC2CCCCC2C)cc1 (centres undefined)	i	i	i	i	i	nt
COc1ccc(CCNc2nc(C)c(C(C)=O)s2)cc1OC	61	nt	i	nt	nt	i
C=CC[C@@H](CC(=O)N(CCO)Cc1ccccc1)C(=O)N[C@@H](C)COC(=O)[C@@H](CC=C)CC(=O)OC(C)(C)C	i	nt	i	nt	nt	nt
Cc1ccc(/C=C/C(=O)N2CCN(S(=O)(=O)c3ccc(C)c(C)c3)CC2)o1	62.2	i	i	i	i	50.2	Diaph ctr 10uM=i;Diaph ctr 30uM=i
SMILES	PfGluPho inh	G6PDH CS	HKDC1 inh	Diaph inh CS	Diaph act CS	PfG6PD confirm	others
CC12CCC(=O)C=C1CCC1C2C(O)CC2(C)C1CCC21OCC1=O (centres undefined)	i	nt	i	nt	nt	nt
CNC[C@H]1Oc2c(NS(=O)(=O)c3ccc(F)cc3)cccc2C(=O)N([C@H](C)CO)C[C@@H]1C	i	nt	i	nt	nt	nt
CC(C)c1cc2c(c(O)c1O)[C@@]13CCCC(C)(C)C1CC2OC3=O (some centres undefined)	67.1	nt	i	nt	nt	50.7	Diaph ctr 10uM=i;Diaph ctr 30uM=i
CC(=O)N/C(=N/c1nc(C)cc(C)n1)Nc1cc(C)cc(C)c1	i	nt	i	nt	nt	nt
CCOC(=O)N/N=C(\C)c1ccc(C)o1	i	i	i	i	i	nt
Cc1ccc(NC2=C/C(=N/S(=O)(=O)c3cccs3)c3ccccc3C2=O)cc1C	i	i	i	i	i	nt
O=C(Nc1ccc(Cl)cc1)c1ccc(-n2cccn2)c([N+](=O)[O-])c1	70	i	i	i	i	i
Cc1cc(N=NC(=O)c2ccccc2O)c2ccccc2c1O	64	i	i	i	i	49	Diaph ctr 10uM=i;Diaph ctr 30uM=i
Cc1c(C2(O)CCCCC2)[nH]c2ccc(C#N)cc12	i	nt	i	nt	nt	nt
O=c1[nH]c2cc3c(cc2cc1CN(Cc1cccnc1)Cc1nnnn1Cc1ccco1)OCCO3	i	i	i	i	i	nt
CCOc1ccc(-n2cc(-c3ccc(OC)c(OC)c3)[nH]c2=S)cc1	66	i	i	i	i	i
Oc1c(Cl)cc(Cl)c2c1NCCC2	77.9	i	i	63.7	i	i
COc1ccc(-n2c(=S)[nH]c3c(sc(=S)n3-c3ccccc3)c2=O)c(OC)c1	89	i	i	i	i	61	Diaph ctr 10uM=i;Diaph ctr 30uM=i
O=C(/C=C/c1cccs1)N1CCN(c2ccc(O)cc2)CC1	64	i	i	i	i	i
Cc1ccc(-n2c(SCC(=O)O)nc3c(sc(=S)n3-c3ccc(C)c(C)c3)c2=O)cc1	75.0	nt	i	nt	nt	i
O=C(Nc1ccccc1)c1ccc2nc(-c3ccco3)c(-c3ccco3)nc2c1	61	i	i	79	i	i
CCOC(=O)c1cnc(-c2ccccc2O)nc1Cl	60	i	i	i	i	i
COc1cc(SC)ccc1C(=O)Nc1ccc2ncccc2c1	81	nt	i	nt	nt	i
Cc1ccc(S(=O)(=O)CS(=O)(=O)c2ccc(C)cc2)cc1	i	nt	i	nt	nt	nt
Clc1ccc(C2=CSC3=NCCN23)c(Cl)c1	i	nt	i	nt	nt	nt
O=C(CSc1cccc2cccnc12)N/N=C/c1ccc(F)cc1	85	nt	i	nt	nt	65	Diaph ctr 10uM=61;Diaph ctr 30uM=54
O=C1N/C(=N\c2ccccn2)SC1Cc1ccccc1Cl (centres undefined)	i	nt	i	nt	nt	nt
COc1ccc(-c2csc(N3CCC(C(N)=O)CC3)n2)cc1	i	nt	i	nt	nt	nt
COc1ccc(-n2c(N)c(C(=O)NCc3ccco3)c3nc4ccccc4nc32)cc1OC	i	i	i	i	i	nt
Clc1ss/c(=N\c2ccccn2)c1Cl	64	i	i	i	i	i
SMILES	PfGluPho inh	G6PDH CS	HKDC1 inh	Diaph inh CS	Diaph act CS	PfG6PD confirm	others
O=[N+]([O-])c1ccc(-c2nc3ccc([N+](=O)[O-])cc3[nH]2)cc1	85.9	i	i	i	i	i
O=C(NCCCO)c1ccc2nc(-c3ccco3)c(-c3ccco3)nc2c1	75	i	i	i	i	i
Cn1cc(S(=O)(=O)Cc2ccc(F)cc2)c2ccccc21	102.6	nt	i	nt	nt	62.3	Diaph ctr 10uM=68.9;Diaph ctr 30uM=51.1
CCCCCn1c(N2CCC(Cc3ccccc3)CC2)nc2c1c(=O)[nH]c(=O)n2C	66	nt	i	nt	nt	i
CCOC(=O)CSc1nc2nc(Cl)c(Cl)nc2[nH]1	81.0	nt	nt	nt	nt	i
O=C1COc2ccc(C(=O)COC(=O)c3ccccc3F)cc2N1	i	nt	i	nt	nt	nt
O=C(COc1cccc(C(F)(F)F)c1)N1CCN(c2ccccc2O)CC1	i	i	i	i	i	nt
Cc1ccc(C(=O)NCC(=O)Nc2ccncc2)cc1C	i	nt	i	nt	nt	nt
